Assay results published in ChEMBL document CHEMBL1821615 (J Med Chem, 2011).
Active and inactive are the calls of the source. No cut-off for these calls is given here.

Experiments:
[1] = Displacement of [3H]-DTG from sigma 2 receptor from rat liver in presence of pantazocine
BXPC-3 [2] = assay: Cytotoxicity against human BxPC3 cells during nonproliferating stage assessed as decreased cell death at 100 uM after 18 hrs by crystal violet staining; format: functional, cell-based
How it was run: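 BxPC3 cells seeded at increasing densities (1 × 10^5 to 9 × 10^5) 24 h before treatment with 100 µM sigma-2 agonist. After 18 h, washed, fixed in 4% paraformaldehyde 30 min at 37 °C, crystal violet stained 15 min at 37 °C, and imaged by densitometry. Viability given as percent density relative to DMSO-treated cells.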

[3] = biological target: Sigma non-opioid intracellular receptor 1 (Cavia porcellus, UniProt Q60492); assay: Displacement of [3H]-pentazocine from sigma 1 receptor from guinea pig brain membrane
Sigma non-opioid intracellular receptor 1, sequence (Q60492 whole entry): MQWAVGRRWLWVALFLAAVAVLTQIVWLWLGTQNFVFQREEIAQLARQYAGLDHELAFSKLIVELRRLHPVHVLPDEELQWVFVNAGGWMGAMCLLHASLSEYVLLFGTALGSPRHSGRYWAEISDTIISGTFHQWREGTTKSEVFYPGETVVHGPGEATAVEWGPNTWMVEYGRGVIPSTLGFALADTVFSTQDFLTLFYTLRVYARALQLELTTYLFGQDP

[4] = Selectivity ratio of IC50 for guinea pig brain sigma 1 receptor to IC50 for rat liver sigma 2 receptor
How it was run: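 Sigma-1 binding used (+)-[3H]-pentazocine (34 Ci/mmol); sigma-2 binding used [3H]-DTG (30 Ci/mmol), per the Matsumoto et al. method. IC50 taken from six to nine test concentrations in two or three experiments, each in duplicate.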

BXPC-3 [5] = assay: Cellular uptake in human BxPC3 cells assessed as decrease drug uptake at 25 nM measured after 60 mins by flow cytometric analysis in presence of clathrin inhibitor phenylarsine oxide; format: ADME, cell-based; settings: bxpc-3, 1 h
How it was run: (§1)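 BxPC3 cells pretreated 60 min at 37 °C with phenylarsine oxide (10 µM; clathrin route) or Filipin III (5 µg/mL; caveolin route), or DMSO vehicle, then washed and resuspended in medium. Compound added at 25 nM; mean FL1 fluorescence read by flow cytometry in kinetic mode over 60 min, expressed as percent of maximum signal.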

BXPC-3 [6] = assay: Drug uptake in human BxPC3 cells assessed as decrease drug uptake at 25 nM measured after 60 mins by flow cytometric analysis in presence of caveolin inhibitor Filipin 3; format: ADME, cell-based; settings: bxpc-3, 1 h; how it was run: as §1
BXPC-3 [7] = assay: Drug uptake in human BxPC3 cells assessed as decreased uptake at increasing cell density at 25 nM after 30 min by flow cytometric analysis; format: ADME, cell-based; settings: bxpc-3, 0.5 h
How it was run: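 BxPC3 cells seeded at increasing densities to give subconfluent (dividing) through confluent (quiescent) cultures. Next day, cells treated with compound at 25 nM for 30 min at 37 °C, and fluorescence intensity measured by flow cytometry.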

Row | Ki [1] [nM] | Ki [3] [nM] | SMILES | Activity (BXPC-3 [2]) | Ratio Ki [4] | Drug uptake (BXPC-3 [5]) [%] | Drug uptake (BXPC-3 [6]) [%] | Drug uptake (BXPC-3 [7])
1 | 1720 | 2570 | COc1cccc2c1CCCC2CCCN1CCN(C2CCN(CCCCCCNc3ccc([N+](=O)[O-])c4nonc34)CC2)CC1 (stereo not given) | – | – | – | – | –
2 | – | – | Fc1cccc(F)c1[C@H]1CC[C@@H](N2CCN(C3CCCCC3)CC2)CC1 | inactive | – | – | – | –
3 | 25.7 | 19.8 | CN(C)c1cccc2c(S(=O)(=O)NCCOCCOc3cccc4c3CCCC4CCCN3CCN(C4CCCCC4)CC3)cccc12 (stereo not given) | – | – | – | – | –
4 | 20.8 | 9.08 | CN(C)c1cccc2c(S(=O)(=O)NCCCCCCOc3cccc4c3CCCC4CCCN3CCN(C4CCCCC4)CC3)cccc12 (stereo not given) | – | – | – | – | –
5 | 5020 | > 5000 | COc1cccc2c1CCCC2CCCN1CCN(C2CCN(CCCCCCNS(=O)(=O)c3cccc4c(N(C)C)cccc34)CC2)CC1 (stereo not given) | – | – | – | – | –
6 | 39.3 | 96.2 | O=[N+]([O-])c1ccc(NCCOCCOc2cccc3c2CCCC3CCCN2CCN(C3CCCCC3)CC2)c2nonc12 (stereo not given) | – | 2.5 | – | – | –

Row | SMILES | Ki [1] [nM] | Ki [3] [nM] | Activity (BXPC-3 [2]) | Ratio Ki [4] | Drug uptake (BXPC-3 [5]) [%] | Drug uptake (BXPC-3 [6]) [%] | Drug uptake (BXPC-3 [7])
7 | COc1cccc2c1CCCC2CCCN1CCN(C2CCCCC2)CC1 (stereo not given) | 0.68 | – | inactive | – | – | – | –
8 | O=[N+]([O-])c1ccc(NCCCCCCOc2cccc3c2CCCC3CCCN2CCN(C3CCCCC3)CC2)c2nonc12 (stereo not given) | 10.8 | 78.7 | – | 8 | 69 | 50 | Not Active
